Laboratory results as given in ChEMBL document CHEMBL5712913, “Discovery of novel ATAD2 bromodomain inhibitors that trigger apoptosis and autophagy in breast cells by structure-based virtual screening” (J Enzyme Inhib Med Chem, 2020).
The source made the active and inactive calls. The calls are words filed in the database; no cut-off is given here.

Columns and labels:
[1] = biological target: T1, ATPase family AAA domain-containing protein 2 (Homo sapiens, UniProt Q6PL18); experiment: Inhibitory activity against ATAD2 (unknown origin) at bromodomain incubated for 180 min by Tr-FRET assay
T1 sequence (Q6PL18 whole entry): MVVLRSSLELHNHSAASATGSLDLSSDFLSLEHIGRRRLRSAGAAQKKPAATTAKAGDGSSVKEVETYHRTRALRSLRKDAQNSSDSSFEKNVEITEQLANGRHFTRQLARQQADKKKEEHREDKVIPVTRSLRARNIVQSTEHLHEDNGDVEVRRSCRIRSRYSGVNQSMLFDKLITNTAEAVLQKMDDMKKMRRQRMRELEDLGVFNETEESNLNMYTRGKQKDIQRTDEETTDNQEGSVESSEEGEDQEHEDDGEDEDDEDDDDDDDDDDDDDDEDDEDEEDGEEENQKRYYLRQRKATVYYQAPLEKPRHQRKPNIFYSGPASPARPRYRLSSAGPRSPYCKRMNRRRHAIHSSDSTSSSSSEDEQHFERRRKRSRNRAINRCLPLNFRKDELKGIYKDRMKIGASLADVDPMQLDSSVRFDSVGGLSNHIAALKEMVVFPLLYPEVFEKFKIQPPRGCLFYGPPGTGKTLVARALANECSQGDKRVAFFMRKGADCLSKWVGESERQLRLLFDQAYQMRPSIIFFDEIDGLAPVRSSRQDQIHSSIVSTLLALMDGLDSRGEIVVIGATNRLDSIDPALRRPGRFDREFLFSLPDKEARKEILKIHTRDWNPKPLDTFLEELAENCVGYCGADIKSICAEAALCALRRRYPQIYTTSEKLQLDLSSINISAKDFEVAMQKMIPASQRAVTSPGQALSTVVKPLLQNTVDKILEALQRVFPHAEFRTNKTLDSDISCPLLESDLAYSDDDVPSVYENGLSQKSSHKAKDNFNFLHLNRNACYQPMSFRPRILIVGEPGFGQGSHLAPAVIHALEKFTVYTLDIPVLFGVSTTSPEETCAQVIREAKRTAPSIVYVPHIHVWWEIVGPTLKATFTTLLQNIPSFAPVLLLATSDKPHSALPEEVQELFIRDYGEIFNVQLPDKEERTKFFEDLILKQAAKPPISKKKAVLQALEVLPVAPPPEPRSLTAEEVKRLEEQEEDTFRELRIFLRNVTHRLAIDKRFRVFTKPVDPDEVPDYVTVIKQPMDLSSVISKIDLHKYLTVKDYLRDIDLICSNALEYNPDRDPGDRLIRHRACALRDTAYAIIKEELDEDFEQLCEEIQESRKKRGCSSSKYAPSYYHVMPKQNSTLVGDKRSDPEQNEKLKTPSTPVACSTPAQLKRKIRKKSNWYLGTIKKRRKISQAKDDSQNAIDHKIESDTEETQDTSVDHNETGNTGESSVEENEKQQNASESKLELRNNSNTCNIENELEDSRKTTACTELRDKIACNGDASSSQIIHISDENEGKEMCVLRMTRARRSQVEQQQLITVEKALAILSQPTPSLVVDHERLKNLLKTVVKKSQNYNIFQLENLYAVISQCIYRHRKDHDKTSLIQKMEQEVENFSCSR
Method in brief: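 Recombinant ATAD2 bromodomain and BET ligand read by TR-FRET. Compounds diluted in DMSO, then 20-fold in 5% DMSO in reaction buffer; 2 µl added per 20 µl reaction. Incubated 180 min, then acceptor/donor fluorescence ratio read. Each concentration run in duplicate.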

MDA-MB-231 [2] = experiment: Induction of apoptosis in human MDA-MB-231 cells assessed as necrotic cells at 5 microM after 24 hrs by Annexin-V/PI staining based flow cytometry (Rvb= 1.22%); type: functional
MDA-MB-231 [3] = experiment: Induction of autophagy in human MDA-MB-231 cells assessed as downregulation of PI3K expression at 1.25 to 5 uM for 24 hrs by Western blot assay; type: functional, cell-based; details: dose 1.25-5 µM
Method in brief: (§1)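 MDA-MB-231 cells treated with 1.25, 2.5 or 5 µM for 24 h. Lysates made in Hepes pH 7.4/Triton X-100 buffer with protease and phosphatase inhibitors, then run on SDS-PAGE, blotted to PVDF and detected by HRP/ECL. p-PI3K and p-mTOR Ser2448 bands normalised to β-actin.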

MDA-MB-231 [4] = experiment: Induction of autophagy in human MDA-MB-231 cells assessed as downregulation of mTOR at ser2448 residue expression at 1.25 to 5 uM for 24 hrs by Western blot assay; type: functional, cell-based; details: dose 1.25-5 µM; method in brief: as §1
MDA-MB-231 [5] = experiment: Induction of apoptosis in human MDA-MB-231 cells assessed as reduction of Bcl-2 expression after 24 hrs by Western blot assay; type: functional, cell-based; details: dose 1.25-5 µM
Method in brief: (§2)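 MDA-MB-231 cells (DMEM, 10% FBS, 5% CO2) exposed to 1.25, 2.5 or 5 μM for 24 h. Adherent and floating cells lysed in Hepes 50 mM pH 7.4/1% Triton X-100 buffer with phosphatase and protease inhibitors. Equal protein run on 10–15% SDS-PAGE, transferred to PVDF, detected by HRP/ECL. Bands normalised to β-actin, compared with DMSO control by unpaired t-test.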

MDA-MB-231 [6] = experiment: Induction of apoptosis in human MDA-MB-231 cells assessed as late apoptotic cells at 5 microM after 24 hrs by Annexin-V/PI staining based flow cytometry (Rvb= 2.46%); type: functional
MDA-MB-231 [7] = experiment: Induction of apoptosis in human MDA-MB-231 cells assessed as viable cells at 2.5 microM after 24 hrs by Annexin-V/PI staining based flow cytometry (Rvb= 93.17 %); type: functional; details: read-out: Activity
MDA-MB-231 [8] = experiment: Inhibition of ATAD2 in human MDA-MB-231 cells by measuring c-myc phosphorylation at 1.25 to 5 uM for 24 hrs by Western blot analysis; type: functional, cell-based; details: dose 1.25-5 µM
Method in brief: (§3)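 MDA-MB-231 cells treated with 1.25, 2.5 and 5.0 µM for 24 h. Lysates separated on 10–15% SDS-PAGE and blotted to PVDF. c-Myc and p-cMyc detected with HRP/ECL, with β-actin as loading control.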

MDA-MB-231 [9] = experiment: Induction of apoptosis in human MDA-MB-231 cells assessed as viable cells at 5 microM after 24 hrs by Annexin-V/PI staining based flow cytometry (Rvb= 93.17 %); type: functional; details: read-out: Activity
MDA-MB-231 [10] = experiment: Induction of apoptosis in human MDA-MB-231 cells assessed as reduction of cleavage of caspase 8 after 24 hrs by Western blot assay; type: functional, cell-based; details: dose 1.25-5 µM; method in brief: as §2
MDA-MB-231 [11] = experiment: Inhibition of ATAD2 in human MDA-MB-231 cells assessed as downregulation of c-myc phosphorylation at 2.5 uM by immuno chemistry analysis; type: cell-based
Method in brief: (§4)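 MDA-MB-231 cells treated at 2.5 µM. Anti-ATAD2 or anti-p-cMyc primary (1:200 in PBS/1% BSA) applied overnight at 4 °C, then fluorescent secondary antibody 1 h at room temperature. Nuclei counterstained with DAPI, green signal imaged.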

MDA-MB-231 [12] = experiment: Induction of apoptosis in human MDA-MB-231 cells assessed as early apoptotic cells at 5 microM after 24 hrs by Annexin-V/PI staining based flow cytometry (Rvb= 3.14 %); type: functional
MDA-MB-231 [13] = experiment: Induction of apoptosis in human MDA-MB-231 cells assessed as necrotic cells at 1.25 microM after 24 hrs by Annexin-V/PI staining based flow cytometry (Rvb= 1.22%); type: functional
MDA-MB-231 [14] = experiment: Induction of apoptosis in human MDA-MB-231 cells assessed as early apoptotic cells at 2.5 microM after 24 hrs by Annexin-V/PI staining based flow cytometry (Rvb= 3.14 %); type: functional
MDA-MB-231 [15] = experiment: Induction of autophagy in human MDA-MB-231 cells assessed as increase of p-ULK1 expression after 24 hrs by Western blot assay; type: functional, cell-based; details: dose 1.25-5 µM
MDA-MB-231 [16] = experiment: Inhibition of ATAD2 in human MDA-MB-231 cells by measuring c-myc protein level at 1.25 to 5 uM for 24 hrs by Western blot analysis; type: functional, cell-based; details: dose 1.25-5 µM; method in brief: as §3
MDA-MB-231 [17] = experiment: Induction of autophagy in human MDA-MB-231 cells assessed as downregulation of mTOR expression at 1.25 to 5 uM for 24 hrs by Western blot assay; type: functional, cell-based; details: dose 1.25-5 µM; method in brief: as §1
MDA-MB-231 [18] = experiment: Induction of apoptosis in human MDA-MB-231 cells assessed as increase of Bax expression after 24 hrs by Western blot assay; type: functional, cell-based; details: dose 1.25-5 µM; method in brief: as §2
MDA-MB-231 [19] = experiment: Induction of autophagy in human MDA-MB-231 cells assessed as increase of LC3-II expression after 24 hrs by Western blot assay; type: functional, cell-based; details: dose 1.25-5 µM
MDA-MB-231 [20] = experiment: Induction of autophagy in human MDA-MB-231 cells assessed as downregulation of AKT expression at 1.25 to 5 uM for 24 hrs by Western blot assay; type: functional, cell-based; details: dose 1.25-5 µM
MDA-MB-231 [21] = experiment: Induction of autophagy in human MDA-MB-231 cells assessed as increase of beclin 1 expression after 24 hrs by Western blot assay; type: functional, cell-based; details: dose 1.25-5 µM
MDA-MB-231 [22] = experiment: Induction of apoptosis in human MDA-MB-231 cells assessed as late apoptotic cells at 2.5 microM after 24 hrs by Annexin-V/PI staining based flow cytometry (Rvb= 2.46%); type: functional
MDA-MB-231 [23] = experiment: Induction of autophagy in human MDA-MB-231 cells assessed as aggregation of LC3 puncta after 24 hrs by immunofluorescence analysis; type: functional, cell-based
Method in brief: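 MDA-MB-231 cells transfected with GFP/mRFP-LC3, then exposed to 2.5 µM for 24 h. LC3 puncta and autophagy ratio scored under a fluorescence microscope.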

MDA-MB-231 [24] = experiment: Induction of autophagy in human MDA-MB-231 cells assessed as increase of ULK1 expression after 24 hrs by Western blot assay; type: functional, cell-based; details: dose 1.25-5 µM
MDA-MB-231 [25] = experiment: Induction of apoptosis in human MDA-MB-231 cells assessed as early apoptotic cells at 1.25 microM after 24 hrs by Annexin-V/PI staining based flow cytometry (Rvb= 3.14 %); type: functional
MDA-MB-231 [26] = experiment: Induction of apoptosis in human MDA-MB-231 cells assessed as reduction of cleavage of caspase 3 after 24 hrs by Western blot assay; type: functional, cell-based; details: dose 1.25-5 µM; method in brief: as §2
MDA-MB-231 [27] = experiment: Induction of apoptosis in human MDA-MB-231 cells assessed as necrotic cells at 2.5 microM after 24 hrs by Annexin-V/PI staining based flow cytometry (Rvb= 1.22%); type: functional
MDA-MB-231 [28] = experiment: Induction of autophagy in human MDA-MB-231 cells assessed as degradation of SQSTM1/p62 after 24 hrs by Western blot assay; type: functional, cell-based; details: dose 1.25-5 µM
MDA-MB-231 [29] = experiment: Induction of apoptosis in human MDA-MB-231 cells assessed as late apoptotic cells at 1.25 microM after 24 hrs by Annexin-V/PI staining based flow cytometry (Rvb= 2.46%); type: functional
MDA-MB-231 [30] = experiment: Inhibition of ATAD2 in human MDA-MB-231 cells by measuring reduction in color intensity at 2.5 uM by immuno chemistry analysis; type: functional, cell-based; method in brief: as §4

## COc1cc(Cl)c(C(=O)N[C@H](CN[C@H]2CC[C@@H](N)CC2)Cc2ccc(C#N)cc2)cc1-c1ccc(CN[C@H](C)c2ccc(C)cc2)o1
[1]
  IC50: 242 nM

## CC1=C(C#N)c2nc(N)c(C#N)c(C)c2/C1=C\c1ccc(-c2cc(C(=O)O)ccc2Cl)o1
MDA-MB-231 [2]
  Activity: 5.98%
MDA-MB-231 [3]
  Activity: Active
MDA-MB-231 [4]
  Activity: Active
MDA-MB-231 [5]
  Activity: Active
MDA-MB-231 [6]
  Activity: 10.01%
MDA-MB-231 [7]
  viability at 2.5 µM: 84.7%
MDA-MB-231 [8]
  Activity: Active
MDA-MB-231 [9]
  viability at 5 µM: 60.1%
MDA-MB-231 [10]
  Activity: Active
MDA-MB-231 [11]
  inhibition: Active
MDA-MB-231 [12]
  Activity: 23.86%
MDA-MB-231 [13]
  Activity: 1.55%
MDA-MB-231 [14]
  Activity: 7.76%
MDA-MB-231 [15]
  Activity: Dose-Dependent Effect
MDA-MB-231 [16]
  Activity: Active
MDA-MB-231 [17]
  Activity: Active
MDA-MB-231 [18]
  Activity: Active
MDA-MB-231 [19]
  Activity: Active
MDA-MB-231 [20]
  Activity: Active
MDA-MB-231 [21]
  Activity: Active
MDA-MB-231 [22]
  Activity: 3.92%
MDA-MB-231 [23]
  Activity: Active
MDA-MB-231 [24]
  Activity: Dose-Dependent Effect
MDA-MB-231 [25]
  Activity: 5.24%
MDA-MB-231 [26]
  Activity: Active
MDA-MB-231 [27]
  Activity: 3.67%
MDA-MB-231 [28]
  Activity: Active
MDA-MB-231 [29]
  Activity: 2.89%
MDA-MB-231 [30]
  Activity: Active
